Assay outcomes as filed in PubChem BioAssay.
In the library only some 3.7% were active in any assay of this set; here they are far more common.
MT stabilizer = microtubule stabilizers in HeLa cells; % tubulin-high responders, % at 10 µM; HeLa tubulin immunostaining HCS, 24 h; share of cells brighter than vehicle mean+2SD; actives 0.83% (n = 200,000);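 active = plate Z-score above 3 for both tubulin-high and condensed-nucleus cell shares, with cell loss under 80%, at 10 µM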;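 note: anti alpha tubulin signal scored within the nucleus-defined area of each cell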
KCC2 mod = modulators of human KCC2 chloride dependent transport | KCC2 cells, thallium flux FluoZin-2 fluorescence | actives 2.2% (n = 190,000) | Q9H2X9 | B-score of Tl+ flux slope (higher = more flux/activation; lower = inhibition) at 10 µM | AID 1456;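 active = thallium flux slope and its plate-corrected score both differing from the plate sample mean at a set confidence after two filtering rounds, in either direction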;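 note: slope of fluorescence scaled to starting intensity during 10 to 20 s after thallium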
DTT redox prof = compounds producing H2O2 with reducing agent – biochemical, NIH compound library profiling, artefact control for MLSCN library redox annotation, primary screen; DTT-dependent redox cycling H2O2, phenol red/HRP absorbance; 100% = 100 µM peroxide control, 0% = buffer; AID 878; actives 0.03% (n = 200,000); activation, % at 10 µM;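 active = activation of at least 50% relative to the plate's high and low controls in the primary single-dose screen; inactive = activation below 50%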;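 note: compound incubated with DTT at 0.8 mM final as the reducing agent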
b-catenin transl = modulators of beta-catenin nuclear translocation; HeLa beta-catenin nuclear translocation, immunofluorescence imaging; nuclear translocation activity, % at 5 µM; actives 0.3% (n = 190,000); AID 1665;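 active = nuclear translocation activity above 50% at 5 µM, with a well cell count of 50 or more; inconclusive = wells under 50 cells across six images, flagged as toxic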;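 note: per-cell ratio of nuclear to cytoplasmic median beta-catenin stain intensity; plate controls were DMSO negative control for no effect and GSK-3 inhibitor IX positive control for full effect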
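Technique: fluorescence imaging of beta-catenin antibody stain plus DAPI / Material: human HeLa cell line / Incubation: compound treatment 24 h, 37°C, 5% CO2 / Read-out basis: % activation of per-cell nuclear versus cytoplasmic median beta-catenin signal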
ROMK primary = modulators of human ROMK potassium channel; P48048; AID 1918; Tet-inducible ROMK, thallium flux fluorescence; actives lie on both sides; actives 2% (n = 130,000); B-score at 10 µM;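 active = signal ratio slope over the read window, or its plate-corrected B-score, at least 3 SD from the plate mean, either direction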;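 note: B-score of the F/F0 ratio slope over 7 to 12 s after thallium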
Target sequence (P48048 whole entry, looked up): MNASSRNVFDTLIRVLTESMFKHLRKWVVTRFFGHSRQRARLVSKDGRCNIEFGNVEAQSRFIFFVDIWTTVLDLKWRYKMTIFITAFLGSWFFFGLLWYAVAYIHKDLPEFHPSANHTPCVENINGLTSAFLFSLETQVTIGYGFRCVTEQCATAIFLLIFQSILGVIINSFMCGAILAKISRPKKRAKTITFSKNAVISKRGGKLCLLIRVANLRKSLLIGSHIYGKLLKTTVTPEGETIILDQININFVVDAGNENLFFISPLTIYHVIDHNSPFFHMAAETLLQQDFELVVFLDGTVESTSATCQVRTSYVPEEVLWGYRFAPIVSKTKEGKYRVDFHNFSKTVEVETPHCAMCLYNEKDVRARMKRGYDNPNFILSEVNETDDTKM
ROMK hit retest = retested hit modulating human ROMK potassium channel; shares compounds with ROMK primary; AID 1917; normalized thallium flux (F/F0 slope) at 10 µM; ROMK thallium flux, fluorescence ratio; active compounds read low; actives 54% (n = 3,000);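 active = Flux at 10 µM at least 3 SD below or above vehicle control mean in one or both replicates; inconclusive = no clear call, values can overlap the other calls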
* = called active by the depositor; i = inactive; ? = inconclusive; . = not tested or not shown.

SMILES | MT stabilizer | KCC2 mod | DTT redox prof | b-catenin transl | ROMK primary | ROMK hit retest
COC(=O)N/N=C/c1sc(N2CCCCC2)nc1-c1cccs1 | 4 | -0.82 | -1 | -2 | -0.61 | .
O=C(Nc1cccnc1)c1ccc(S(=O)(=O)N2CCCCCC2)cc1 | 1 | -0.58 | 0 | . | 0.4 | .
O=C(O)CSc1cc(C(=O)c2ccccc2O)cn2c(=O)c3c4c(sc3nc12)CCCC4 | . | -0.19 | . | 0 | . | .
CC1(CCc2ccccc2)NC(=O)N(CC(=O)N2CC(=O)Nc3ccccc32)C1=O (stereo not drawn) | . | -0.019 | . | -3 | -0.045 | .
CCOC(=O)c1c(C)n(C)c2ccc(OC)c(NC(=O)CCN3CCC(Cc4ccccc4)CC3)c12 | . | -0.47 | . | -1 | . | 0.063*
O=C(CCCCN1CCCCC1)c1ccc2c(c1)Cc1ccccc1-2 | 3 | 0.19 | 8 | 10 | -4.5* | 0.064*
O=C(N/N=C/C=C/c1ccccc1)c1n[nH]c2c1CCC2 | 25* | 0.48 | 0 | 176* | 4* | 0.09
CCOc1cc(/C=N/O)ccc1OCc1ccc(F)cc1 | 2 | -1.4 | -1 | . | . | .
CN(C)S(=O)(=O)c1ccc(NC(=O)CNc2cc(S(=O)(=O)N3CCCC3)ccc2OCC(F)(F)F)cc1 | 2 | 0.068 | -1 | 0 | -0.65 | .
COc1cccc(-n2nnnc2SCC(=O)NCCc2ccccc2)c1 | 5 | -2 | -1 | -8 | . | .
O=C(CS(=O)(=O)c1c[nH]c2ccccc12)N1CCCCCC1 | 2 | 0.7 | -1 | 0 | -0.19 | .
CCOc1ccccc1CN1CCN(CC2=Cc3cc(OC)ccc3OC2)CC1CCO (stereo not drawn) | . | -0.26 | . | -1 | . | 0.067*
O=c1c(Cc2ccccc2)c(O)ccn1C1CCCCCCC1 | 6 | 1.7 | 0 | -5 | -0.29 | .
COCCn1c(N/N=C(C)/C=C/c2ccccc2)nc2c1c(=O)[nH]c(=O)n2C | 3 | -0.035 | -1 | 1 | 0.87 | .
CC(=O)N1CCN(C2=NC(=O)/C(=C\c3cccs3)S2)CC1 | 1 | 1.1 | 0 | -1 | -6.7* | 0.083
COC(=O)c1[nH]c2ccc(F)cc2c1NS(=O)(=O)c1ccc(OC)cc1 | 23* | -0.35 | 0 | 40 | 2.2 | 0.092
COc1cc(C(=O)N/N=C/c2cc([N+](=O)[O-])cs2)cc(OC)c1OC | 20* | -0.49 | -1 | 29 | 4.1* | 0.088
O=C(c1ccc(Br)cc1)c1cc([N+](=O)[O-])ccc1N1CCOCC1 | 16* | -0.35 | 0 | 7 | 4.5* | 0.096
CCCN1CCC(N2CCCC(C(=O)O)C2)CC1 (stereo not drawn) | 3 | 1.1 | 0 | 0 | 0.083 | .
CCCC(c1nnnn1Cc1ccc(F)cc1)N1CCN(C2CCCCC2)CC1 (stereo not drawn) | 2 | 0.58 | 0 | -2 | . | 0.052*
Cc1cccc(NS(=O)(=O)c2ccc3[nH]c(=O)cc(C(=O)OC(C)C(=O)Nc4ccc([N+](=O)[O-])cc4)c3c2)c1 (stereo not drawn) | 1 | -0.84 | -2 | -2 | -3.1* | ?
Cc1cccc(OCC(=O)Nc2ccc3c(c2)OCO3)c1C | 3 | -0.062 | 1 | -2 | -0.59 | .
COc1cc(/C=C2\SC(c3ccccc3)=NC2=O)cc(Cl)c1O | 3 | -2.1 | -3 | 1 | 3.2* | 0.066*
Cc1ccc(NC(=O)Cc2ncc(C(F)(F)F)cc2Cl)cc1Cl | 1 | 0.007 | 2 | 0 | . | 0.067*
CCCC1=C(C(=O)OCC)C(c2ccncc2)n2ncnc2N1 (stereo not drawn) | 1 | . | 0 | . | 0.0039 | .
SMILES | MT stabilizer | KCC2 mod | DTT redox prof | b-catenin transl | ROMK primary | ROMK hit retest
C=CCOc1ccc(C=Nc2cccc(Cl)c2)c(O)c1 | 3 | -0.096 | 0 | -1 | -2.9* | 0.081
O=C(NCc1cccnc1)C(=O)N/N=C/c1ccc([N+](=O)[O-])cc1 | 4 | -0.19 | -2 | 0 | -0.11 | .
CN(CC1CCCO1)S(=O)(=O)c1ccc(C(=O)Nc2nc(-c3ccccn3)cs2)cc1 (stereo not drawn) | 7 | -1.8 | -1 | -1 | . | 0.072
O=C1c2ccccc2C(=O)N1CCCCN(C(=O)c1ccco1)c1ccc(Cl)cc1 | 5 | . | 0 | . | -3.4* | 0.049*
CCN(CC)CCn1c(=N)n(CC(O)COc2ccccc2)c2ccccc21 (stereo not drawn) | . | -0.32 | . | 1 | . | .
Cc1ccc(NCc2nnc(SCC(=O)NCc3ccco3)n2CC2CCCO2)cc1Cl (stereo not drawn) | 3 | -0.87 | 3 | . | -2.8* | 0.067*
COc1ccc(/C=N/n2c(SC)nnc2-c2ccccc2)c(OC)c1OC | 11 | . | 0 | 92* | 3.4* | 0.08
CCOc1ccc(NC(=O)N[C@@H](CCSC)C(=O)OC)cc1 | 2 | 0.45 | 0 | 0 | 2.4* | ?
Cc1nonc1OCCNCc1c(C(=O)N(C)C)nc2ccc(Cl)cn12 | 2 | 0.027 | -1 | 1 | . | .
O=C(NNC(=O)c1ccccc1Cl)c1ccccc1Cl | . | 0.16 | . | 5 | . | .
O=C(NCc1cccs1)c1cc(-c2ccccc2)nc2ccccc12 | 2 | 0.65 | 1 | 0 | -1.7 | .
CN(CC(=O)Nc1ccc(C(N)=O)cc1)CC(=O)Nc1ccccc1Br | . | -1.8 | . | 2 | 6.1* | 0.075
COC(=O)c1c(NC(=O)c2cccnc2Cl)sc(C(=O)N(C)C)c1C | 3 | -0.27 | 0 | -1 | 0.31 | .
CSc1cccc(NC(=S)N(CCCN2CCCC(C)C2)Cc2cccs2)c1 (stereo not drawn) | 2 | 0.36 | 0 | 0 | -4.4* | 0.058*
COc1ccc(N2CCN(C(=O)c3ccc(CS(=O)(=O)c4ccc(OC)cc4)o3)CC2)cc1 | 5 | -0.27 | 0 | . | . | .
CCCCCOc1ccc(CSC(=N)N)cc1[N+](=O)[O-] | 2 | 0.035 | -3 | 1 | . | 0.052*
O=C(CCc1ccccc1)NC(=S)Nc1ccccc1Br | 4 | 3.2 | 1 | -4 | -1.5 | .
O=C(Nc1ccccc1)c1sc2cc(C(F)(F)F)cnc2c1-c1cccs1 | i | -1.6 | 1 | -3 | 0.071 | .
Cc1cc(C(=O)CN2C(=O)NC(C)(c3cccc(Br)c3)C2=O)c(C)n1Cc1ccco1 (stereo not drawn) | 6 | 0.64 | -3 | . | . | ?
c1ccc2[nH]c(SCc3ccc(-c4nnco4)cc3)nc2c1 | 2 | -0.22 | 2 | -6 | . | .
O=C(Cn1nc(Cl)nc1Cl)c1cc2ccccc2oc1=O | 4 | . | -1 | 2 | -6.5* | 0.049*
CC(C)Oc1ccc(/C(O)=C2/C(=O)C(=O)N(CCN(C)C)C2c2cccs2)cc1 (stereo not drawn) | 2 | -0.21 | 0 | 3 | 0.47 | .
CCN(CC)C(=O)CSc1ncnc2sc(C)c(C)c12 | 3 | -0.72 | 1 | 1 | -0.36 | .
N#Cc1cc2cc3c(cc2nc1SCC(=O)OC1CCCCC1)OCO3 | 2 | -0.44 | 2 | -1 | . | .
COC(=O)c1ccccc1NC(=O)CN(c1cc(OC)ccc1OC)S(C)(=O)=O | 1 | . | 0 | 1 | 0.19 | .
CSc1nsc(SC)c1C(=O)N1CCN(S(=O)(=O)c2ccc(C)cc2)C1C(C)C (stereo not drawn) | 4 | -0.23 | 1 | -2 | -3.5* | 0.064*
